Assay results from ChEMBL document CHEMBL3227935, “Mapping the dopamine receptor. 2. Features derived from modifications in the rings A/B region of the neuroleptic butaclamol” (J Med Chem, 1979).
Calls of active or inactive are those of the source. The rule behind the calls is not given here.

What was measured:
Rattus norvegicus [1] = experiment: Neuroleptic activity in Sprague-Dawley rat assessed as inhibition of d-amphetamine sulfate-induced stereotyped behavior at 20 mg/kg, ip measured every 15 mins for 4 hrs; format: functional, organism-based; set-up: dose 20 mg/kg
In short: (§1)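 Male rats (160-180 g), groups of four or more, given d-amphetamine 10 mg/kg ip, then graded ip doses of compound or vehicle 15 min later (highest 20 mg/kg). Behavior scored every 15 min over 4 h: 0 normal, 1 excited, 2 stereotyped. MED is the lowest dose antagonizing all amphetamine effects for the whole period.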

[2] = Dissociation constant, pKa of the compound; format: physicochemical
Rattus norvegicus [3] = experiment: Neuroleptic activity in ip dosed Sprague-Dawley rat assessed as protection against epinephrin bitartrate-induced mortality measured over 24 hrs; format: functional
In short: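 Groups of six or more male Sprague–Dawley rats (220–250 g) received graded ip doses. Epinephrine bitartrate, 0.25 mg/kg iv, lethal to untreated rats, was injected 1 h later. Deaths were counted over 24 h. Protective ED50 (mg/kg, ip) is the dose that saved 50% of rats, calculated by Litchfield–Wilcoxon.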

Rattus norvegicus [4] = experiment: Induction of catalepsy in Sprague-Dawley rat at 5 mg/kg, ip measured after 1 to 24 hrs relative to control; format: organism-based; set-up: dose 5 mg/kg, route intraperitoneal; conditions: in vivo
In short: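 Male rats (160-180 g), groups of six, given 5 mg/kg ip. Catalepsy scored at 1, 2, 4, 6 and 24 h using stages III and IV of Wirth et al. The highest mean cataleptic score is expressed as percent of the maximum attainable score.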

Mus musculus = species on record: Mus musculus; experiment: Induction of taming effect in Swiss albino mouse assessed as reduction of isolation-induced fighting behavior measured after 0.5 to 3 hrs; format: functional
In short: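 Male albino mice (14-16 g) isolated 4-5 weeks, then paired in one cage for 5 min. A morning control session confirmed maximal fighting in both members of each pair. Compounds given ip, with retesting at 30 min and 3 h. All-or-none read-out: effective if no fighting occurred in the 5-min observation. ED50 (mg/kg, ip) is the dose abolishing fighting in 50% of pairs, by Litchfield-Wilcoxon.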

Rattus norvegicus [5] = experiment: Neuroleptic activity in ip dosed Sprague-Dawley rat assessed as inhibition of d-amphetamine sulfate-induced stereotyped behavior measured every 15 mins for 4 hrs; format: functional; conditions: read-out: MED; in short: as §1
Rattus norvegicus [6] = experiment: Neuroleptic activity in ip dosed Sprague-Dawley rat assessed as failure in active avoidance response measured within 30 mins; format: functional; conditions: 0.5 h
In short: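 Male rats (250-400 g) trained in a three-chamber discrimination box to move to a lighted exit within 10 s or receive shock. Before dosing, a two-trial control session in groups of six or more. Graded ip doses, then ten trials 30 min later. Mean failures to leave before shock are taken as percent of trials. ED50 gives 50% failure, by Litchfield-Wilcoxon.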

SMILES	inhibition (Rattus norvegicus [1])	pKa [2]	ED50 (Rattus norvegicus [3]) [mg/kg]	%max (Rattus norvegicus [4]) [%]	ED50 (Mus musculus) [mg/kg]	minimal effective dose (Rattus norvegicus [5]) [mg/kg]	ED50 (Rattus norvegicus [6]) [mg/kg]
CC(C)(C)C1(O)CCN2C[C@H]3Cc4ccccc4Cc4cccc(c43)C2C1 (stereo not given in full)	inactive						
CC(C)(C)[C@@]1(O)CCN2C[C@@H]3c4ccccc4CCc4cccc(c43)[C@H]2C1		5.9	15	60	1.9	0.62	0.64
CC(C)(C)C1(O)CCN2C[C@H]3Cc4ccccc4Cc4cccc(c43)[C@H]2C1 (relative stereo)	inactive						
CC(C)(C)C1(O)CCN2C[C@H]3Cc4ccccc4Cc4cccc(c43)[C@@H]2C1 (relative stereo)			10	45	2	0.62	1
CC(C)(C)C1(O)CCN2C[C@H]3CCc4ccccc4-c4cccc(c43)[C@@H]2C1 (relative stereo)	inactive						
CC(C)(C)C1(O)CCN2C[C@H]3CCc4ccccc4-c4cccc(c43)[C@H]2C1 (relative stereo)	inactive						
